Compound activity: PubChem BioAssay, Johns Hopkins Ion Channel Center
MrgX1 PAM: allosterically activates human MrgX1 receptor signaling | Q96LB2 | MrgX1-HEK293, Fluo-4 calcium flux, FDSS; hits give high values | B-score at 10 µM | actives 0.63% (n = 310,000) | AID 588675;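 active = plate-corrected calcium response at least 3 library SD above typical, normal starting fluorescence, not activating the receptor alone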;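 note: compound read alongside a low EC10 to EC30 dose of BAM8-22 agonist; peak minus trough fluorescence over baseline measured at the second addition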
Target sequence (Q96LB2 whole entry, looked up): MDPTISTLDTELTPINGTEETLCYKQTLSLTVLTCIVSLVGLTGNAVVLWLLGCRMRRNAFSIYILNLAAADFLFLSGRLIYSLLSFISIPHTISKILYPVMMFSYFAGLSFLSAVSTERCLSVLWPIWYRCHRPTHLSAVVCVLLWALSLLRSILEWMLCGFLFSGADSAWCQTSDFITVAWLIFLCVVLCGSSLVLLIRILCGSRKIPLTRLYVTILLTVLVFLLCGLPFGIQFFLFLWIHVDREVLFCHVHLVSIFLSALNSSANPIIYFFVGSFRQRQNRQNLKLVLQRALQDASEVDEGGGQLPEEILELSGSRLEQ
RGS4 block: inhibitors of human RGS4; AID 463165; HEK293 M3R/RGS4 inducible, Fluo-4 calcium flux; hits give high values; triggered by carbachol at its EC20; P49798; B-score at 10 µM; actives 0.45% (n = 310,000);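 active = B-score, a plate-corrected calcium signal, over three deviations above library mean, with baseline fluorescence within five deviations of library mean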;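 note: RGS4 expression induced by doxycycline in cells with stable M3 receptor; B-score is computed from the integrated fluorescence ratio over baseline after carbachol; higher B-score means a larger calcium signal and so more RGS4 inhibition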
Target sequence (P49798 whole entry, looked up): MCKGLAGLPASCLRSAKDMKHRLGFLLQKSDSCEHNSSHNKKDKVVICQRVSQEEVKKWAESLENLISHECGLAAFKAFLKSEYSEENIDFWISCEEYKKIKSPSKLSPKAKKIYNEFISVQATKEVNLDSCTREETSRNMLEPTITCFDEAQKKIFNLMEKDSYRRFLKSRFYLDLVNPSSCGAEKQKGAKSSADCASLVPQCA
MrgX1 antag: blocks BAM8-22 activation of human MrgX1 receptor | Q96LB2 | MRGX1-HEK293 calcium flux, Fluo-4, BAM8-22 antagonism; hits give low values | B-score at 10 µM | actives 1.3% (n = 310,000) | AID 588676;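 active = calcium-response B-score plate-corrected more than 3 library SD below zero, starting fluorescence within 5 deviations, no agonist response on first addition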;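 note: peak minus trough fluorescence over baseline after final BAM8-22 challenge near maximal dose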
RGS4 act: RGS4 potentiation or activation | HEK293 M3R/inducible RGS4, carbachol calcium flux Fluo4; hits give low values | B-score at 10 µM | AID 463111 | actives 0.92% (n = 310,000);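 active = B-score of the integrated calcium signal more than 4 SD below the library mean, with starting fluorescence not abnormally high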;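 note: negative B-score means reduced calcium response which marks RGS4 activation or potentiation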
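Test system: HEK293 cells with stable M3R and inducible RGS4; also added: carbachol at ECmax as muscarinic agonist stimulus; schedule: dye loading 30 min 37 °C, buffer rest 30 min RT; technique: kinetic calcium fluorescence imaging with Fluo4-AM dye, 2 µM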
MrgX1 ag: activates human MrgX1 receptor signaling; Q96LB2; MrgX1-HEK293 cells, Fluo-4 calcium fluorescence, agonist mode; hits give high values; B-score at 10 µM; actives 0.44% (n = 310,000);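 active = calcium response B-score plate-corrected fluorescence ratio at least 3 library SD, with starting fluorescence B-score inside 5 SD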
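times = overnight plating, then 30 min 37 °C plus 30 min room-temperature dye loading | assay system = stable human MrgX1 HEK293 cell line | input = fifteen thousand cells per well | signal = kinetic calcium dye fluorescence, Fluo-4 NW | dosing = compound delivered in addition one of three | read-out = B-scored fluorescence response ratio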
RGS4 inh valid: RGS4 inhibitor validation; shares compounds with RGS4 block; HEK293 M3R/RGS4, carbachol calcium Fluo-4 fluorescence; carbachol added at its EC20; 0 = buffer wells, 100 = carbachol control; calcium response, % at 10 µM; actives 65% (n = 1,700); AID 492999;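 active = duplicate-averaged calcium response above the buffer-only control mean plus 5 SD of those controls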;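 note: integrated fluorescence ratio F max minus min over baseline F0; higher response in RGS4-induced cells means RGS4 inhibition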
RGS4 uninduced: counter-screen for RGS4 inhibitors: effect in non-induced cells; shares compounds with RGS4 block; HEK293 M3R non-induced, carbachol calcium Fluo-4; submaximal (EC20) carbachol stimulus; buffer wells 0%, carbachol control wells 100%; activity (percent), % at 10 µM; actives 20% (n = 1,900); AID 493000; call rule not given here;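 note: RGS4 induction absent so cells express M3R without RGS4; higher means more calcium signal and flags a non-specific hit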
RGS4 inh ctr2: signal in non-induced cells without carbachol, RGS4 inhibitor counter-screen. HEK293 M3R/RGS4 non-induced, Fluo-4 calcium, no carbachol; normalised: buffer wells 0%, carbachol wells 100%. calcium response (agonist-mode artifact), % at 10 µM. actives 22% (n = 1,900). AID 493001. shares compounds with RGS4 block;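 active = duplicate-averaged calcium rise in uninduced cells above buffer wells' mean plus 5 SD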
The depositor's hits bear a star. Sampled rows, rich in hits. Any-hit rate of the full collection: about 3.5%.

Screening Cc1cc2oc(=O)cc(CN3CCCCC3)c2cc1O returned MrgX1 PAM inactive, RGS4 block inactive, MrgX1 antag inactive, RGS4 act inactive and MrgX1 ag inactive.
O=C(CCl)c1ccc2c(c1)CCN2C(=O)C1CCCCC1 was read as MrgX1 PAM inactive, RGS4 block inactive, MrgX1 antag inactive, RGS4 act inactive, MrgX1 ag inactive, RGS4 inh valid inactive, RGS4 uninduced inactive and RGS4 inh ctr2 13.5%*.
`COc1cccc2c1O/C(=N\O)C(C(=O)Nc1cccc(Br)c1)C2` (stereo unspecified) gave MrgX1 PAM inactive, RGS4 block inactive, MrgX1 antag inactive, RGS4 act inactive and MrgX1 ag inactive.
Screening O=C1CSC(c2ccc([N+](=O)[O-])cc2)N1c1ccc(O)cc1 (stereo unspecified) returned MrgX1 PAM inactive, RGS4 block inactive, MrgX1 antag inactive, RGS4 act inactive and MrgX1 ag inactive.
Screening CCOC(=O)[C@@H]1[C@H]2COc3ccccc3[C@@H]2N2C(=O)N(c3ccccc3)C(=O)[C@]12C returned MrgX1 PAM inactive, RGS4 block inactive, MrgX1 antag inactive, RGS4 act inactive, MrgX1 ag inactive, RGS4 inh valid inactive, RGS4 uninduced inactive and RGS4 inh ctr2 inactive.
O=C1ON=C(c2cccc([N+](=O)[O-])c2)/C1=C/c1ccc(O)cc1 was read as MrgX1 PAM inactive, RGS4 block 16.4*, MrgX1 antag inactive, RGS4 act inactive, MrgX1 ag inactive, RGS4 inh valid 44.5%*, RGS4 uninduced inactive and RGS4 inh ctr2 29.0%*.
Screening O=C1NN(c2ccccc2)C(=O)/C1=C\c1coc2ccc(O)cc2c1=O returned MrgX1 PAM inactive, RGS4 block 7.86*, MrgX1 antag inactive, RGS4 act inactive, MrgX1 ag 27.5*, RGS4 inh valid 30.5%*, RGS4 uninduced inactive and RGS4 inh ctr2 inactive.
O=C1NC(=S)S/C1=C\c1coc2ccc(O)cc2c1=O was read as MrgX1 PAM inactive, RGS4 block 6.34*, MrgX1 antag inactive, RGS4 act inactive, MrgX1 ag inactive, RGS4 inh valid 26.0%*, RGS4 uninduced 65.0%* and RGS4 inh ctr2 inactive.
Cc1ccc(NC(=O)c2[nH]cnc2C(=O)NN)cc1 was read as MrgX1 PAM inactive, RGS4 block inactive, MrgX1 antag inactive, RGS4 act inactive and MrgX1 ag inactive.
O=C(Nc1ccc(-n2cccn2)cc1)C1CCCCN1Cc1cccc2c1OCO2 (stereo unspecified) was read as MrgX1 PAM inactive, RGS4 block inactive, MrgX1 antag inactive, RGS4 act inactive and MrgX1 ag inactive.
For CCOc1ccc(NC(=O)CN(C)C(=O)Cn2cnc3c2c(=O)n(C)c(=O)n3C)cc1OCC the results were MrgX1 PAM inactive, RGS4 block inactive, MrgX1 antag inactive, RGS4 act inactive and MrgX1 ag inactive.
For CCOC(=O)c1c(-c2ccccc2)c2cc(OC)ccc2n1CCCN(C)C the results were MrgX1 PAM inactive, RGS4 block inactive, MrgX1 antag inactive, RGS4 act inactive and MrgX1 ag inactive.
For Cc1cccc(N/N=C(\C(N)=O)C2=NC(C)(C)Cc3ccccc32)c1 the results were MrgX1 PAM 13*, RGS4 block inactive, MrgX1 antag inactive, RGS4 act inactive, MrgX1 ag inactive, RGS4 uninduced inactive and RGS4 inh ctr2 inactive.
Screening CCOC(=S)SCc1cn2cccc(C)c2n1 returned MrgX1 PAM inactive, RGS4 block inactive, MrgX1 antag inactive, RGS4 act inactive and MrgX1 ag inactive.
`Cc1nc(Nc2ccccc2)sc1C(=O)Nc1ccccc1` gave MrgX1 PAM inactive, RGS4 block inactive, MrgX1 antag inactive, RGS4 act inactive and MrgX1 ag inactive.
Screening COc1ccccc1N1CCN(S(=O)(=O)CCNC(=O)C2CC2)CC1 returned MrgX1 PAM inactive, RGS4 block inactive, MrgX1 antag inactive, RGS4 act inactive and MrgX1 ag inactive.
`O=C(c1ccccc1)c1ccc(OCC(O)CNCc2cccc(Cl)c2)cc1` (stereo unspecified) gave MrgX1 PAM inactive, RGS4 block inactive, MrgX1 antag inactive, RGS4 act inactive and MrgX1 ag inactive.
For O=C(CC1Nc2cccc3cccc(c23)NC1=O)Nc1ccc(F)cc1 (stereo unspecified) the results were MrgX1 PAM inactive, RGS4 block 5.33*, MrgX1 antag inactive, RGS4 act inactive, MrgX1 ag inactive, RGS4 inh valid 34.0%*, RGS4 uninduced inactive and RGS4 inh ctr2 inactive.
CCC(CC)NC(=O)Cc1ccc(F)cc1 was read as MrgX1 PAM inactive, RGS4 block inactive, MrgX1 antag inactive, RGS4 act inactive and MrgX1 ag inactive.
Cc1nc2c(C(=O)NCCC3=CCCCC3)c[nH]n2c(=O)c1Cl was read as MrgX1 PAM inactive, RGS4 block 16.9*, MrgX1 antag inactive, RGS4 act inactive, MrgX1 ag inactive, RGS4 inh valid 51.5%*, RGS4 uninduced 52.5%* and RGS4 inh ctr2 inactive.
`Nc1nc(-c2ccc(Oc3ccccc3)cc2)c(CC(=O)O)s1` gave MrgX1 PAM inactive, RGS4 block inactive, MrgX1 antag inactive, RGS4 act inactive and MrgX1 ag inactive.
For Cc1[nH]nc(-c2ccc(O)cc2O)c1-c1nc2ccccc2s1 the results were MrgX1 PAM inactive, RGS4 block 7.57*, MrgX1 antag inactive, RGS4 act inactive, MrgX1 ag inactive, RGS4 inh valid 21.0%*, RGS4 uninduced inactive and RGS4 inh ctr2 25.5%*.
`COc1ccc(-c2cn[nH]c2-c2ccc(OCc3ccc([N+](=O)[O-])cc3)cc2O)cc1OC` gave MrgX1 PAM inactive, RGS4 block inactive, MrgX1 antag inactive, RGS4 act inactive and MrgX1 ag inactive.
